Compound activity as filed in PubChem BioAssay.
Only some compounds are listed: those with a hit (about 3% of all), similar ones and a draw of the others.
UBC13 polyUb: blocks human UBC13 polyubiquitin chain formation; inhibition, % at 20 µM; 330,000 compounds, 0.47% hits; P61088; AID 485273; TR-FRET; in the data active = inhibition above about 45%, passing the limit was not always enough; inconclusive = no clear call, values can overlap the other calls
Target sequence (P61088 whole entry, looked up): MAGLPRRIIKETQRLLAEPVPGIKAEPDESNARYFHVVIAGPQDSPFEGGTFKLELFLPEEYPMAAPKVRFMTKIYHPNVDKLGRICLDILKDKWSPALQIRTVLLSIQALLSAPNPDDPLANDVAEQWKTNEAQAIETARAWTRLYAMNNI
Granule exo inh: lytic granule exocytosis inhibition. TALL-104 LAMP-1 surface exposure, flow cytometry; cells stimulated with thapsigargin and PMA. inhibition, % at 10 µM. 360,000 compounds, 0.66% hits. AID 651702;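 active = inhibition above about 55%, limit read from the data; inconclusive = no clear call, values can overlap the other calls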
Apaf1 inhib: human Apaf-1 inhibition. reconstituted apoptosome caspase-3 activity, DEVD-Rh110 fluorescence. inhibition, % at 20 µM. 330,000 compounds, 0.71% hits; active = inhibition of at least 40% at 20 µM
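System – cell-free apoptosome with Apaf-1, procaspase-3 and caspase-9 · Buffer or medium – pH 7.5 Hepes buffer with CHAPS, BSA, DTT · Also added – cytochrome c with DEVD-Rh110 · Times – 30 min compound preincubation, 50 min activation, room temperature · Technique – Rh110 fluorescence intensity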
beta cell repl: inducers of beta-cell replication in MIN6 cells. MIN6 cells proliferation, ATPlite luminescence, 48 h; cells starved in 0.2% serum; 100% = growth in 10% serum. proliferation, % at 10 µM. 330,000 compounds, 0.29% hits. AID 2380;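 active = compounds whose signal lies at least 3.5 SD above the mean of all wells on their plate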
iPSC survival up: increases survival of single human iPS cells; survival enhancement, % at 20 µM; hiPSC single-cell survival, ATPlite luminescence; 100% = ROCK inhibitor wells, 0% = DMSO; 360,000 compounds, 0.044% hits; in the data active = survival enhancement above about 18%;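 note: cells exposed to compounds for 16 hours before the ATP read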
MPTP block: permeability transition pore inhibition | AID 602449 | inhibition, % at 10 µM | isolated mouse mitochondria, Ca2+ swelling absorbance, 30 min | 360,000 compounds, 1.4% hits;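 active = inhibition of 50% or more, scaled per plate between neutral and stimulator controls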
MPTP counter: Rhodamine 123 counter-screen of mitochondrial pore hits; shares compounds with MPTP block; isolated mitochondria, membrane potential, Rhodamine 123 fluorescence; inhibition, % at 10 µM; 5,000 compounds, 78% hits; in the data active = inhibition above about 22%
MPTP swell DR: MPTP inhibition, dose response swelling confirmation; shares compounds with MPTP block; isolated mitochondria swelling, absorbance; IC50, µM; 780 compounds, 58% hits; AID 651561; in the data active = IC50 below about 20 µM
MPTP counter DR: active in counter-screen for permeability transition pore inhibitors | shares compounds with MPTP block | isolated mitochondria counterscreen, fluorescence read-out | IC50, µM | 780 compounds, 49% hits | AID 651564; in the data active = IC50 below about 80 µM
Of the large screens only hits and unclear results are named; the others gave an inactive call (follow-up assays come after a bar, where shown).

O=[N+]([O-])c1ccc(N=Nc2ccc(O)c3ccccc23)cc1	MPTP block 98 (no result: UBC13 polyUb, Apaf1 inhib, beta cell repl) | MPTP counter 79
COc1ccc(NS(=O)(=O)c2cc(NS(=O)(=O)c3cc(C(=O)O)ccc3OC)ccc2C)cc1	none (no result: UBC13 polyUb, Apaf1 inhib, beta cell repl)
CCN(CC)S(=O)(=O)c1cccc(C(=O)NCC2(N3CCOCC3)CCCCC2)c1	none
Oc1ccc(Cl)cc1-c1cc(C(F)(F)C(F)F)nc(-c2ccccc2)n1	MPTP block 90.2 | MPTP counter inactive | MPTP swell DR 8.06 | MPTP counter DR <2.5
O=C(/C=C/c1cc([N+](=O)[O-])ccc1OC(F)F)Nc1cccc(OC(F)F)c1	MPTP block 99.1 | MPTP counter 71.8
N#Cc1cccc(NC(=O)COC(=O)c2cc(S(=O)(=O)Nc3ccccc3Cl)ccc2O)c1	MPTP block 58 | MPTP counter 86
O=C(CSc1ccc([N+](=O)[O-])cc1)Nc1cccc(S(=O)(=O)Nc2ccccc2F)c1	MPTP block 87 | MPTP counter 68
FC(F)(F)c1ccccc1NC(=S)Nc1cccc(Cl)c1	MPTP block 97.4 | MPTP counter 88.6
C=CCn1c(C)cc(C2=NNC(=Nc3ccc(C)cc3)SC2)c1C	none
O=C1C=C(Nc2ccc(O)cc2)C(=O)c2ccccc21	none
CC(=O)c1c(C)[nH]c(C(=O)Nc2cccc(S(=O)(=O)N(C)c3ccccc3)c2)c1C	MPTP block 68.4 | MPTP counter 78.5
Cc1ccc(NS(=O)(=O)c2ccc(C)c(C(=O)Nc3ccc(S(=O)(=O)Nc4onc(C)c4C)cc3)c2)cc1	none (no result: UBC13 polyUb, Apaf1 inhib, beta cell repl)
Cc1nc(SCc2nc3ccc(C(F)(F)F)cc3[nH]2)c2oc3ccccc3c2n1	MPTP block 50.4 | MPTP counter 89.3
CC(=O)NC(=S)Nc1sc2c(c1C#N)CCCCC2	MPTP block 84.2 (no result: UBC13 polyUb, Apaf1 inhib, beta cell repl) | MPTP counter 76.6
Cc1ccc(Cl)cc1NS(=O)(=O)c1ccccc1	none (no result: UBC13 polyUb, Apaf1 inhib, beta cell repl)
COc1ccccc1Oc1ccc2c(c1)C(=O)N(c1cccc3ncccc13)C2=O	MPTP block 96.3 (no result: UBC13 polyUb, Apaf1 inhib, beta cell repl) | MPTP counter 112.3
O=C(Nc1ccc([N+](=O)[O-])cc1)c1cc(Cl)sc1Cl	MPTP block 89.4 | MPTP counter 85.3
CC(C)(C)C1=CC(=O)C(=O)C(C(C)(C)C)=C1	MPTP block 79.7 | MPTP counter inactive
CC1(C(=O)Nc2cccc(OC(F)(F)F)c2)Cc2c(-c3ccc4c(c3)OCO4)ccnc2O1 (stereo not drawn)	none (no result: UBC13 polyUb, Apaf1 inhib, beta cell repl)
CCN(CC(=O)Nc1c(F)cccc1F)C(=O)C1CCCO1 (stereo not drawn)	none (no result: UBC13 polyUb, Apaf1 inhib, beta cell repl)
COc1ccc(C(NC(=O)C2CCCCC2)c2c(O)ccc3ccccc23)cc1 (stereo not drawn)	MPTP block 81.0 | MPTP counter 69.4
CCc1ccc2nc(N(CCCN(C)C)C(=O)c3ccc(S(=O)(=O)N4CCCC4)cc3)sc2c1	none
Cc1cccc(NC2=NC(C)(C)N=C(N)N2)c1	none
CCCCCCc1cc2cc(S(=O)(=O)c3ccc(F)c(Cl)c3)c(=O)oc2cc1O	MPTP block 79.0 | MPTP counter 86.4
COc1ccccc1CNC(=O)COC(=O)C1CCN(S(=O)(=O)c2c(Cl)cccc2Cl)CC1	none (no result: UBC13 polyUb, Apaf1 inhib, beta cell repl)
Cc1ccc(-n2cc(CNCCc3ncc(C)[nH]3)c(-c3ccc(F)cc3)n2)cc1	MPTP block 91.4 | MPTP counter inactive | MPTP swell DR 4.2 | MPTP counter DR 56.8
CCn1cc(C(=O)N2CCN(c3ccc(OC)cc3)CC2)c(=O)c2cc(S(=O)(=O)N3CCOCC3)ccc21	none
CC1(OC(=O)CCc2ccccc2)C(=O)C=C2C=C(c3ccc(C#N)cc3)N(CC3CC3)C=C2C1=O (stereo not drawn)	none
CCCCn1nnnc1SCC(=O)NC1CCCCC1	none
COc1ccc(-c2nc(NC(C)=O)sc2-c2ccccc2)cc1	MPTP block 82 | MPTP counter inactive | MPTP swell DR inactive | MPTP counter DR inactive
Cc1cc([N+](=O)[O-])ccc1NC(=S)NC1CCCC1	MPTP block 67 | MPTP counter 97
CC(NC(=O)c1ccccc1)c1nnc(SCC(=O)NC2CCCC2)n1C (stereo not drawn)	Granule exo inh inconclusive
CC1CCc2nc(NC(=O)CN3CCN(Cc4ccc5c(c4)OCO5)CC3)sc2C1 (stereo not drawn)	MPTP block 56 | MPTP counter inactive | MPTP swell DR inactive | MPTP counter DR 46
NC(=O)c1ccc(NC(=O)COC(=O)C2(c3cccc(F)c3)CCCC2)cc1	none
CCCCN1C[C@H](CSC)[C@@H](CC(=O)Nc2ccc(Br)cc2)C1=O	none (no result: UBC13 polyUb, Apaf1 inhib, beta cell repl)
FC(F)(F)c1cccc(NC(=S)NCC2COc3ccccc3O2)c1 (stereo not drawn)	MPTP block 80.8 | MPTP counter 80.8
CC(=O)N1c2ccc(S(=O)(=O)N(C)CC(=O)Nc3ccccc3C)cc2CC1C (stereo not drawn)	none
CCN1/C(=C/c2cc[n+](C)cc2)C=Cc2cc(C)ccc21	MPTP block 67 (no result: UBC13 polyUb, Apaf1 inhib, beta cell repl) | MPTP counter 70
COc1ccc(C(O)c2nc(-c3ccccc3C)cs2)cc1 (stereo not drawn)	none (no result: UBC13 polyUb, Apaf1 inhib, beta cell repl)
CCOC(=O)C1=C(C)N=c2sc(=Cc3cc(Cl)c(OCC(=O)O)c(Cl)c3)c(=O)n2C1c1cccc(OC)c1 (stereo not drawn)	none (no result: UBC13 polyUb, Apaf1 inhib, beta cell repl)
Cc1nc2ccc(NC(=O)CSc3nnc(C)s3)cc2[nH]1	none
CC(C)S(=O)(=O)c1csc(NC(=O)Nc2cccc([N+](=O)[O-])c2)c1Cl	MPTP block 84 | MPTP counter 69
CC(C)(C)c1ccc(C(=O)NNC(=O)CCC(=O)Nc2ccccc2)cc1	none
O=C(Nc1cccc(Cl)c1)Nc1nnc(CSCCOc2ccc(Cl)cc2)s1	MPTP block 91.7 | MPTP counter 91.8
O=C1Cc2ccccc2Sc2cc(OCCCN3CCCCC3)ccc21	MPTP block 71.1 | MPTP counter inactive | MPTP swell DR 9.86 | MPTP counter DR inactive
CCO[C@@H]1OC(C(=O)NC2CC2)=C[C@H](c2c[nH]c3ccccc23)[C@H]1CCCO	none
CCOC(=O)c1sc(NC(=O)CSc2n[nH]c(-c3ccc(Cl)cc3Cl)n2)c(C#N)c1C	MPTP block 83.3 | MPTP counter 82.8
Cc1cc(C(=O)NC(C)CCc2ccccc2)ccc1[N+](=O)[O-] (stereo not drawn)	none
O=C(Nc1cccc(S(=O)(=O)Nc2ccccc2Cl)c1)c1ccc(Cl)nc1	MPTP block 62 | MPTP counter 56
Cc1ccc(NC(=S)NNC(=O)c2ccc(N3CCOCC3)c([N+](=O)[O-])c2)cc1Cl	MPTP block 88.0 | MPTP counter 55.9
CCOC(=O)CCCCCC(=O)Nc1ccc2c(c1)C(=O)N([C@@H](C)CO)C[C@H](C)[C@H](CN(C)C(=O)c1ccccc1)OCCCC[C@H](C)O2	none (no result: UBC13 polyUb, Apaf1 inhib, beta cell repl)
COC(=O)CCC(=O)OC1(C)C(=O)C2=CN(Cc3ccc4c(c3)OCO4)C(c3ccc(OC)cc3)=CC2=C(Br)C1=O (stereo not drawn)	none
